Laboratory results taken from PubChem BioAssay.
Activity calls are given as the source filed them.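 The calls were made as follows, unless noted: active = visual image review flags a hit and inhibition of aggregation exceeds 20%; inconclusive = visual hit but inhibition at or below 20%; inactive = no hit on visual image review.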

Assays:
[1] = inhibitors of TNFa-induced NFkB p65 translocation, primary screen, imaging, HUVEC, MLSMR starter and 10KST1 sets (AID 438;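 active = inhibition above 20% together with a positive visual image hit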;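 also: compound added about 3h40 before a 20 min TNFalpha stimulation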;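 as to inhibition: signal is the nuclear over cytoplasmic p65 intensity ratio per well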); conditions: HUVEC TNFa-induced p65 nuclear translocation; cell count: measured here: nuclei count (cytotoxicity indicator), at 2.08 µM; inhibition: at 2 µM, stronger effect = higher value, 0% TNFa-plus-vehicle, 100% no-TNFa wells
[2] = reduction of polyQ htt aggregates in cells – imaging, exon1htt(103Q)mCFP cells, high-content imaging, primary screen (AID 483); conditions: exon1htt(103Q)mCFP cell line, aggregate imaging, at 2 µM; inhibition of aggregation: stronger effect = higher value; nuclei count: measured here: cell count, toxicity;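 also: compound exposure lasted 3 days before fixation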;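 as to nuclei count: percent of the per-plate median nuclei count of sample wells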
[3] = endothelial E-selectin expression blockers – imaging, HUVEC, immunofluorescence, MLSMR starter and 10KST1 sets, primary screen (AID 487;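 active = visually confirmed hit in the image check and inhibition above 20%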;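 as to inhibition: signal is fraction of cell area covered by stained E-selectin grains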;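 as to nuclei count: 100% = median nuclei count of all wells on the same plate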); conditions: HUVEC TNFalpha-induced E-selectin immunofluorescence imaging, at 2 µM; inhibition: stronger effect = higher value; nuclei count: measured here: cell number, toxicity
[4] = biological target: Voltage-gated potassium channel subunit beta-2 (Rattus norvegicus) (UniProt P62483); assay: inhibitors of rat Kvbeta2 reductase activity – biochemical, NADPH fluorescence, primary screen (AID 622;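 active = fluorescence slope higher than the sample average by over 3 SD, cut at about -0.22 in these data, passing the limit was not always enough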;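 also: slope of raw intensity against log time taken from 70 to 1610 s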); conditions: recombinant KvBeta, 4-cyanobenzaldehyde reduction, at 10 µM, stronger effect = higher value
Chain of Voltage-gated potassium channel subunit beta-2 (Rattus norvegicus) (P62483 whole entry, looked up): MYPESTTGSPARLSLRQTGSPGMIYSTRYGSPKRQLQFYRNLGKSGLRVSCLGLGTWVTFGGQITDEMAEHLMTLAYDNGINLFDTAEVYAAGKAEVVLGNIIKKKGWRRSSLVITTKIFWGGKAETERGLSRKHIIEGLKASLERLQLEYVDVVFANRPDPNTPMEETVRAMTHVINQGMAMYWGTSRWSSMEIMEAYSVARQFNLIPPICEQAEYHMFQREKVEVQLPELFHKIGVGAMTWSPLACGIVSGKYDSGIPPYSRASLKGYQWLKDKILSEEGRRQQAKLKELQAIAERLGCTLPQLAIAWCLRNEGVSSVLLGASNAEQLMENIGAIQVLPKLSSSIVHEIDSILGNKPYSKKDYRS

[5] = biological target: Voltage-gated potassium channel subunit beta-2 (Rattus norvegicus) (UniProt P62483); assay: enhancers of rat Kvbeta2 NADPH turnover – biochemical, NADPH fluorescence, primary screen (AID 623;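 active = NADPH fluorescence slope more negative than the mean of all samples by about 3 SD, 99.7% confidence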;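 also: fluorescence intensity change per second fitted from 20 to 320 s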); conditions: Recombinant KvBeta, NADPH fluorescence decrease slope, 10 min; at 10 µM; stronger effect = lower value
[6] = biological target: Muscarinic acetylcholine receptor M4 (Homo sapiens) (UniProt P08173); assay: M4-linked GIRK flux change, two-sided – cell-based, HEK293 M4/GIRK, thallium flux, BTC-AM, M4 allosteric agonist project, primary screen (AID 625;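 active = fluorescence slope after compound addition differing from the mean of all tested samples at 99.7% confidence, mostly higher but some lower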;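 also: thallium influx through GIRK channels coupled to M4 in HEK293 cells with BTC-AM dye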); conditions: at 10 µM, actives lie on both sides
Chain of Muscarinic acetylcholine receptor M4 (Homo sapiens) (P08173 whole entry, looked up): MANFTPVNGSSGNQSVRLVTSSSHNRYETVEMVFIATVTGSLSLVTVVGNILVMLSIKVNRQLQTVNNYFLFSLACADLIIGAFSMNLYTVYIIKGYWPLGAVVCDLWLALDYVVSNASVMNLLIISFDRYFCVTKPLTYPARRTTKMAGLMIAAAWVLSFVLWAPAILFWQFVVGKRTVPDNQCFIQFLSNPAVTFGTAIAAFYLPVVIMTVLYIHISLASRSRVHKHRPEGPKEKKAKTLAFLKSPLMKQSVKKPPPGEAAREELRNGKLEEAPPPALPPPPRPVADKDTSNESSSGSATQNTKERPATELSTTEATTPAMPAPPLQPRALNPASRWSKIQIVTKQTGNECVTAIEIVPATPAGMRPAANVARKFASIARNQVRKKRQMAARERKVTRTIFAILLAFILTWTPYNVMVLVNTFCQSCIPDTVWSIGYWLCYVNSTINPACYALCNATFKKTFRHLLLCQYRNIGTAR
Method in brief: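 System: HEK293 cells with M4 receptor and GIRK channels | Incubation: Cells overnight at 37 °C, BTC-AM loading 1 h, reads 2 min total | Technique: Kinetic BTC-AM fluorescence sampled at 1 Hz, 10 s pre-addition baseline | Measure: Post-addition slope, 15–24 s, of baseline-normalized fluorescence | Control set: Carbachol positive, DMSO negative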

[7] = blockers of RIG-like receptor reporter activation – cell-based, Sendai virus stimulus, luciferase, 10K MLSCN set, TLR/RLR signaling modifier project, primary screen (AID 602276;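 active = inhibition at or above 50% at 10 µM; inactive = inhibition below 50%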;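 also: firefly luciferase from ISG56 promoter only with Renilla not read in this screen; 0% = Sendai virus plus DMSO and 100% = medium plus DMSO without virus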); conditions: HEK293 RL24 IRF3 luciferase reporter, at 10 µM, stronger effect = higher value
[8] = TLR3 IRF3 reporter activation blockers – cell-based, poly I:C stimulus, luciferase, 10K MLSCN set, primary screen (AID 602277;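 active = inhibition of the reporter signal at or above 50%; inactive = inhibition below 50%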); conditions: HEK293-TLR3 RL24 IRF3 luciferase reporter, at 10 µM, stronger effect = higher value

Row | Compound | cell count [1] | inhibition [1] | inhibition of aggregation [2] | nuclei count [2] [%] | inhibition [3] | nuclei count [3] [%] | fluorescence slope [4] | NADPH fluorescence slope [5] | fluorescence slope [6] | inhibition [7] | inhibition [8]
1 | O=C(CSC1=NC(=O)C(Cc2ccccc2)C(=O)N1)NC1CCCCC1 (stereo not drawn) | 605 | -9.8% (inactive) | -13.9% (inactive) | 104 | -11.4% (inactive) | 108 | -0.558 (inactive) | -6.8e-05 (inactive) | 0.0034 (inactive) | -10.2% (inactive) | -11.1% (inactive)
2 | CC1CC(=O)C2=C(C1)OC(N)=C(C#N)C2c1coc2ccccc2c1=O (stereo not drawn) | 282 | -10.1% (inactive) | 8.2% (inactive) | 79.3 | 24.1% (inactive) | 82.2 | -0.514 (inactive) | -4.1e-05 (inactive) | 0.00433 (inactive) | 19.2% (inactive) | 23.4% (inactive)
3 | CCN1C(=O)NC(c2cc(Br)ccc2OC)C(C(=O)OC)=C1C (stereo not drawn) | 451 | -13.1% (inactive) | 2.4% (inactive) | 92 | -25.6% (inactive) | 89.2 | -0.491 (inactive) | 3.4e-05 (inactive) | 0.00605 (inactive) | -1.28% (inactive) | 17.3% (inactive)
4 | CCC1(CC)C(=O)C(C)(C)C(=O)OC1c1cccs1 (stereo not drawn) | 750 | -8.8% (inactive) | 10.4% (inactive) | 91.1 | -18.3% (inactive) | 110 | -0.454 (inactive) | -4.2e-05 (inactive) | 0.00495 (inactive) | 21.5% (inactive) | 19.6% (inactive)
5 | COc1cccc2cc(C(=O)Nc3cccnc3N3CCOCC3)c(=O)oc12 | 348 | -10.5% (inactive) | -13.5% (inactive) | 48.9 | -32.3% (inactive) | 98.9 | -0.573 (inactive) | 1.5e-05 (inactive) | 0.00618 (inactive) | 10.7% (inactive) | 4.05% (inactive)
6 | O=C(N1CCCCCC1)N1CCN(C(=O)N2CCOCC2)CC1 | 437 | -13.3% (inactive) | 7.7% (inactive) | 99.6 | -24.8% (inactive) | 134 | -0.563 (inactive) | -1.7e-05 (inactive) | 0.00574 (inactive) | 3.08% (inactive) | -6.18% (inactive)
7 | COc1ccc(N2CCN(C(c3cccc(OC)c3OC)c3nnnn3C3CCCC3)CC2)cc1 (stereo not drawn) | 709 | 20% (inactive) | -7.2% (inactive) | 96.3 | 36.9% (inactive) | 76.2 | -0.508 (inactive) | 9.8e-05 (inactive) | 0.00439 (inactive) | -1.29% (inactive) | 21.9% (inactive)
8 | Cn1cnnc1SCC(=O)Nc1sc2c(c1C#N)CCCCC2 | 564 | -29.4% (inactive) | 2.6% (inactive) | 80.6 | -29.2% (inactive) | 108 | -0.499 (inactive) | 0.000104 (inactive) | 0.00534 (inactive) | -24.5% (inactive) | -31.5% (inactive)
